Data from PMC6482079 (European journal of pharmaceutical sciences : official …, 2019).
Where “and” joins values, the source holds several entries; their conditions need not be identical. Identical values can stand only once.

Tests used:
A/WSN/33 (H1N1) [1] = assay type: cell-based, influenza A virus
A/WSN/33 (H1N1) [2] = assay: Time-of-addition experiment in MDCK cells; assay type: cell-based, influenza A virus; conditions: NMS-873 1.8 μM; for antiviral activity when added at 8 h post infection / effect on virus replication when present before or during infection: oseltamivir carboxylate 1 μM
[3] = system: influenza A and B viruses; assay: Plaque reduction assay, summary over the tested panel of viruses; assay type: cell-based; conditions: Influenza A virus, read-out: EC50 values against these viruses
[4] = system: A/Washington/29/2009 (H1N1); assay type: cell-based, influenza A virus; conditions: NMS-873 1 or 3 μM, oseltamivir carboxylate 1 μM
[5] = system: B/Wisconsin/1/2010 (Yamagata); assay: Viral titer reduction at high MOI; assay type: cell-based, influenza B virus; conditions: both 12 h p.i. and 24 h p.i., MOI of 1, MDCK
A549 cells = assay: Cellular cytotoxicity in A549 cells; assay type: cell-based, human; conditions: 3 μM
Outline: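 A549 human alveolar epithelial cells were incubated with serial concentrations of the test compound, up to 3 μM, for 24 or 48 h. Cell viability was then measured by neutral red uptake.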

[6] = system: A/WSN/33 (H1N1) viral proteins; assay type: cell-based, influenza A virus
[7] = system: influenza vRNPs (NP) nuclear export; assay type: cell-based, influenza A virus
MDCK cells = MDCK cells treated for 48 h
in vitro = conditions: dog

With CCC(CC)O[C@@H]1C=C(C(=O)O)C[C@H](N)[C@H]1NC(C)=O [Oseltamivir carboxylate] the “reduction of viral titer” value (A/WSN/33 (H1N1) [1]) was 2.1–2.5 log10 units, the “antiviral activity when added at 8 h post infection” value (A/WSN/33 (H1N1) [2]) was “potent inhibition” and the “effect on virus replication when present before or during infection” value (A/WSN/33 (H1N1) [2]) was “no effect”.
In the case of Cc1cc(OCc2nnc(SC3CCCC3)n2-c2cccnc2)ccc1-c1ccc(S(C)(=O)=O)cc1 [NMS-873], the EC50 [3] is reported as 28 to 56 nM, the “antiviral activity (viral titer)” value [4] is reported as “potent antiviral activity” and the “reduction of viral titer” value ([5]; 1 μM) is reported as “more than 1.8 log10 units”. The “inhibition of virus (viral titer)” value ([5]; 3 μM) was “completely inhibited”, the “reduction of viral titer” value (A/WSN/33 (H1N1) [1]) was 1.3–1.4 log10 units and 2.2–3.1 log10 units and the “cytotoxicity at highest drug concentration tested” value (A549 cells) was “not cytotoxic”. For the same compound, the “antiviral efficacy when added at 6 h post infection” value (A/WSN/33 (H1N1) [2]) was “dramatically decreased”, the “antiviral activity when added at 8 h post infection” value (A/WSN/33 (H1N1) [2]) was “completely abolished” and the “effect on virus replication when present before or during infection” value (A/WSN/33 (H1N1) [2]) was “no antiviral activity was observed”. For the same compound, the “levels of other viral proteins PA, PB1, HA and NS1” value [6] was “broadly reduced”, the “protein expression levels of M1 and NP” value [6] was “significantly reduced” and the NP subcellular localization [7] was “NP largely accumulated in the nucleus”. The “virus entry and NP nuclear import” value [7] was “neither affected the virus entry nor NP nuclear import”, the “concentration up to which no cellular cytotoxicity was observed” value (MDCK cells) was “up to 1.85 μM” and the CC50 (in vitro) was 2720 ± 30 nM.
